Test results taken from ChEMBL document CHEMBL1149813, “Synthesis of 6-amino-1,4-dihydropyridines that prevent calcium overload and neuronal death” (2008).

How the values were obtained:
[1] = test system: SH-SY5Y; assay: Blockade of high K+-induced increase in calcium uptake in human SH-SY5Y cells at 0.3 uM relative to control; assay type: functional
[2] = test system: SH-SY5Y; assay: Neuroprotective activity against human SH-SY5Y cells assessed as reduction in K+-induced LDH release at 0.3 uM relative to control; assay type: functional; design: scale not given: the % may be the effect or the level left
Summary of the method: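 SH-SY5Y neuroblastoma cells maintained in DMEM with 10% FCS at 37 °C in 5% CO2, used at passages 3–16. Cells treated before confluence in serum-free DMEM. Cell death from Ca2+ overload induced by 70 mM K+, read as LDH release. Compounds tested at 0.3 (unit as printed); nimodipine as reference. Means ± SEM, at least three cultures in quadruplicate.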

[3] = test system: SH-SY5Y; assay: Neuroprotective activity against calcium overload-induced cell death in human SH-SY5Y cells at 0.3 uM in presence of K+ relative to control; assay type: functional
Summary of the method: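 SH-SY5Y cells (passages 3–16 after thawing) were grown in DMEM with 10% FCS, glutamine and penicillin/streptomycin at 37 °C in 5% CO2. They were treated with compound before confluence in serum-free DMEM and challenged with 70 mM K+. Read-out was the reduction in the increase of LDH released, relative to a drug-free control. Means ± SEM from at least three cultures in quadruplicate.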

[4] = test system: SH-SY5Y; assay: Neuroprotective activity against human SH-SY5Y cells assessed as reduction in H2O2-induced LDH release at 0.3 uM relative to control; assay type: functional; design: scale not given: the % may be the effect or the level left
[5] = test system: SH-SY5Y; assay: Neuroprotective activity against free radical-induced cell death in human SH-SY5Y cells at 0.3 uM in presence of H2O2 relative to control

Compound | Activity [1] [%] | Activity [2] [%] | Activity [3] [%] | Activity [4] [%] | Activity [5] [%]
COCCOC(=O)C1=C(C)NC(C)=C(C(=O)OC(C)C)C1c1cccc([N+](=O)[O-])c1 (stereo not given) [NIMODIPINE] | 45.5 | 75 | 35.9 | 75.4 | 36.03
CC1(C)CC(=O)C2=C(C1)NC(N)=C(C#N)C2c1ccccc1 (stereo not given) | 20.8 | 61.2 | 54.7 | 84.2 | 20.6
CCOC(=O)C1=C(C)NC(N)=C(C#N)C1c1ccc(OC)c(OC)c1 (stereo not given) | 21.8 | 80.5 | 31.2 | 70.2 | 40.8
CCOC(=O)C1=C(C)NC(N)=C(C#N)C1c1cccc(OC)c1 (stereo not given) | 25 | 77.9 | 32.1 | 86.1 | 27.7
CC1(C)CC(=O)C2=C(C1)NC(N)=C(C#N)C2c1ccc(F)cc1 (stereo not given) | 63.9 | 69.9 | 42.3 | 75.4 | 32.4
CCOC(=O)C1=C(C)NC(N)=C(C#N)C1c1cccc([N+](=O)[O-])c1 (stereo not given) | 27.8 | 79.4 | 30.3 | 84.5 | 21.2
CCOC(=O)C1=C(C)NC(N)=C(C#N)C1c1ccc([N+](=O)[O-])cc1 (stereo not given) | 17.6 | 68.9 | 45.7 | 83.4 | 23.1
CCOC(=O)C1=C(C)NC(N)=C(C#N)C1c1ccccc1 (stereo not given) | 34.03 | 76.26 | 34.1 | 86.7 | 17.3
CCOC(=O)C1=C(C)NC(N)=C(C#N)C1c1ccncc1 (stereo not given) | 32.6 | 70.5 | 43.3 | 66.7 | 46.7
CCOC(=O)C1=C(C)NC(N)=C(C#N)C1c1ccc(-c2ccccc2)cc1 (stereo not given) | 23.9 | 90.9 | 12.9 | 80.3 | 26.2
CC1(C)CC(=O)C2=C(C1)NC(N)=C(C#N)C2c1ccncc1 (stereo not given) | 50.4 | 71.4 | 39.5 | 77.7 | 29.1
CCOC(=O)C1=C(C)NC(N)=C(C#N)C1c1ccccc1OC (stereo not given) | 24.3 | 78.2 | 31.5 | 88.4 | 15
CCOC(=O)C1=C(C)NC(N)=C(C#N)C1c1ccccc1[N+](=O)[O-] (stereo not given) | 16.1 | 71.11 | 42.6 | 98.8 | 1.6
CCOC(=O)C1=C(C)NC(N)=C(C#N)C1c1cccnc1 (stereo not given) | 14.1 | 70.5 | 43.4 | 84.5 | 21.2
CCOC(=O)C1=C(C)NC(N)=C(C#N)C1c1ccc(C)cc1 (stereo not given) | 16.9 | 72.3 | 40.8 | 69.7 | 42.4
CCOC(=O)C1=C(C)NC(N)=C(C#N)C1c1ccc(F)cc1 (stereo not given) | 7.2 | 72.8 | 39.8 | 82.2 | 24.7
COc1ccc(C2C(C#N)=C(N)NC3=C2C(=O)CC(C)(C)C3)cc1 (stereo not given) | 12.6 | 69.3 | 43.2 | 77.8 | 29
Cc1ccc(C2C(C#N)=C(N)NC3=C2C(=O)CC(C)(C)C3)cc1 (stereo not given) | 28.6 | 68.4 | 44.4 | 88.6 | 14.9
CCOC(=O)C1=C(C)NC(N)=C(C#N)C1c1ccc(OC)cc1 (stereo not given) | 11.8 | 89.9 | 14.4 | 77.7 | 31.3
CCOC(=O)C1=C(C)NC(N)=C(C#N)C1c1ccccc1C(F)(F)F (stereo not given) | 30.4 | 72.11 | 40.2 | 78.6 | 28.2
